Laboratory results as given in ChEMBL document CHEMBL3085761, “Synthesis, anticonvulsant and anti-inflammatory studies of new 1,4-dihydropyridin-4-yl-phenoxyacetohydrazones” (Eur J Med Chem, 2013).

Tests used:
Format in all cases: functional
Rattus norvegicus [1] = assay: Antiinflammatory activity in Wistar rat assessed as inhibition of carrageenan-induced paw edema at 20 mg/kg administered 30 mins prior to carrageenan-challenge measured after 3 hrs by plethysmographic analysis relative to control
Outline: (§1)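 Male or female Wistar rats (100–150 g), five per group, fasted overnight; 20 mg/kg given by stomach tube in 5 mL water. 30 min later 0.05 mL 1% carrageenan s.c. into left hind paw plantar side; paw volume by mercury plethysmography at 0, 30, 60, 120, 180 min; percent inhibition versus control, one-way ANOVA with Dunnett's test.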

Rattus norvegicus [2] = assay: Antiinflammatory activity in Wistar rat assessed as inhibition of carrageenan-induced paw edema at 20 mg/kg administered 30 mins prior to carrageenan-challenge measured after 30 mins by plethysmographic analysis relative to control; outline: as §1
Rattus norvegicus [3] = assay: Antiinflammatory activity in Wistar rat assessed as inhibition of carrageenan-induced paw edema at 20 mg/kg administered 30 mins prior to carrageenan-challenge measured after 2 hrs by plethysmographic analysis relative to control; outline: as §1
Rattus norvegicus [4] = assay: Antiinflammatory activity in Wistar rat assessed as inhibition of carrageenan-induced paw edema at 20 mg/kg administered 30 mins prior to carrageenan-challenge measured after 1 hr by plethysmographic analysis relative to control; outline: as §1
Mus musculus [5] = assay: Anticonvulsant activity in ip dosed mouse assessed as protection against maximal electroshock-induced epileptic seizures after 0.5 hrs; conditions: read-out: MED
Outline: (§2)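 Mice (20–40 g), groups of six to ten; i.p. doses 30, 100 and 300 mg/kg; tested at 0.5 and 4 h. Stimulus 50 mA, 60 Hz, 0.2 s via corneal electrodes primed with anaesthetic electrolyte; abolition of hindlimb tonic extension scored as protection. Value is the minimal dose protecting at least 50% of animals.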

Mus musculus [6] = assay: Anticonvulsant activity in ip dosed mouse assessed as protection against maximal electroshock-induced epileptic seizures after 4 hrs; conditions: read-out: MED; outline: as §2

O=C(O)Cc1ccccc1Nc1c(Cl)cccc1Cl [DICLOFENAC SODIUM] showed an inhibition in vivo at 20 mg/kg (Rattus norvegicus [1]) of 65.3%, an inhibition in vivo at 20 mg/kg (Rattus norvegicus [2]) of 16.7% and an inhibition in vivo at 20 mg/kg (Rattus norvegicus [3]) of 61.1%. It also gave an inhibition in vivo at 20 mg/kg (Rattus norvegicus [4]) of 41%.

O=C1NC(=O)C(c2ccccc2)(c2ccccc2)N1 [PHENYTOIN] was tested, and the minimal effective dose (Mus musculus [5]) was 30 mg/kg and the minimal effective dose (Mus musculus [6]) was 30 mg/kg.
